pKd: −log10 of the molar value. Values belong to the compound of their own block, whether it stands above or below them. Calls of active or inactive are those of the source. The rule behind the calls is not given here.
How the values were obtained:
[1] = target: T1, Integrin alpha-L (Mus musculus) (UniProt P24063); test: Inhibition of LFA-1/ICAM-1 interaction in mouse Lim51b cells assessed as PMA-induced adhesion to ICAM-1 expressing HSE cells at 20 ug/ 5 x 10^5 cells after 30 mins by fluorometric microplate reader analysis; type: cell-based
T1 sequence (whole entry): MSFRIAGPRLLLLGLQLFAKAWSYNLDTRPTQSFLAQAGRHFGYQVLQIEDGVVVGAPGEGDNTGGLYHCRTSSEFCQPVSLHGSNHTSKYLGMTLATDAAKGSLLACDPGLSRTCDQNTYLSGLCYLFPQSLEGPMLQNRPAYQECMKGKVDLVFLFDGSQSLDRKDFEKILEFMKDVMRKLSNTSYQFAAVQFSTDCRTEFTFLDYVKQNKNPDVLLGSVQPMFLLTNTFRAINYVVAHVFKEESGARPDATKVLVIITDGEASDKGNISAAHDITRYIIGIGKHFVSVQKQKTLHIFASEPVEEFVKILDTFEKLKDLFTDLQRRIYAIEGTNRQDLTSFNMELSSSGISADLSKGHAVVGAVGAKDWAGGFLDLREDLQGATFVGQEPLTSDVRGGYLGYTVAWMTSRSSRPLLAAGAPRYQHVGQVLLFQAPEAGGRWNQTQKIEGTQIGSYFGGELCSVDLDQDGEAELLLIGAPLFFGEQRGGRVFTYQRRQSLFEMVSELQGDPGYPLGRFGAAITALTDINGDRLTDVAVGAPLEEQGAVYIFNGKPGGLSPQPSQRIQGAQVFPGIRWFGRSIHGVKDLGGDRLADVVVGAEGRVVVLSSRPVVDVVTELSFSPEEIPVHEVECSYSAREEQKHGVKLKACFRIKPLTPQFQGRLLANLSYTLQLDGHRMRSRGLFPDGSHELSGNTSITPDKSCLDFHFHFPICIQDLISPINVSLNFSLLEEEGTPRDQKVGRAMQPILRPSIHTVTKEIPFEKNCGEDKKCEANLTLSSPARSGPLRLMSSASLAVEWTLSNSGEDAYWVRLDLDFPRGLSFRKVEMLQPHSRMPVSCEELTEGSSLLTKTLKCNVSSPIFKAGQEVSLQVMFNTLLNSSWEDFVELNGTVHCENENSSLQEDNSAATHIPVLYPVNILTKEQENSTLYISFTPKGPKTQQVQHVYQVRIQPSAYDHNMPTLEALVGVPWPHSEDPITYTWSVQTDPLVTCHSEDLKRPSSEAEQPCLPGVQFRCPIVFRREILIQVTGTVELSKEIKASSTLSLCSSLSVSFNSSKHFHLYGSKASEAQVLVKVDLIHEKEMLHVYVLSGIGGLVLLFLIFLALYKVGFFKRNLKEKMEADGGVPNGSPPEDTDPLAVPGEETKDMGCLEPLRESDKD
In short: (§1)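 CT26-CC or Lim51b-CC cells were stimulated with PMA and preincubated for 30 min with compound or anti-LFA-1 antibody. Adhesion to hepatic sinusoidal endothelial cells was then quantified using a previously validated in vitro bioassay. Significance was assessed by ANOVA with Bonferroni post hoc test.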

[2] = target: T1, Integrin alpha-L (Mus musculus); test: Inhibition of LFA-1/ICAM-1 interaction in mouse CT26 cells assessed as PMA-induced adhesion to ICAM-1 expressing HSE cells at 20 ug/ 5 x 10^5 cells by fluorometric microplate reader analysis; type: cell-based; in short: as §1
[3] = tested on: CT26; test: Antitumor activity against mouse CT26 cells allografted in BALB/c mouse assessed as decrease in expression level of protein Ki67 at 2.5 mg/kg, sc measured on day 15 relative to control; type: functional; design: scale not given: the % may be the effect or the level left; conditions: route subcutaneous
In short: (§2)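 BALB/c mice were injected subcutaneously with 5 × 10⁵ CT26-CC cells. Compound/PAMAM G3.5 was then given as daily subcutaneous injections at 2.5 mg/kg. Primary tumors were removed on day 15 and their volume was measured. Ki67 was scored by immunohistochemistry as the percentage of positive tumor cells across 10 random fields. Significance was assessed by ANOVA with a post hoc test.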

[4] = tested on: CT26; test: Antitumor activity against mouse CT26 cells allografted in BALB/c mouse assessed as decrease in tumor volume at 2.5 mg/kg, sc measured on day 15 relative to control; type: functional; design: scale not given: the % may be the effect or the level left; conditions: route subcutaneous; in short: as §2
[5] = target: T2, Integrin alpha-L (Homo sapiens) (UniProt P20701); test: Inhibition of LFA-1/ICAM-1 interaction in human peripheral blood leukocytes assessed as reduction on PMA-induced adhesion to immobilized human recombinant ICAM-1 at 20 ug/ 5 x 10^5 cells after 30 mins by fluorescence assay; type: cell-based
T2 sequence (whole entry): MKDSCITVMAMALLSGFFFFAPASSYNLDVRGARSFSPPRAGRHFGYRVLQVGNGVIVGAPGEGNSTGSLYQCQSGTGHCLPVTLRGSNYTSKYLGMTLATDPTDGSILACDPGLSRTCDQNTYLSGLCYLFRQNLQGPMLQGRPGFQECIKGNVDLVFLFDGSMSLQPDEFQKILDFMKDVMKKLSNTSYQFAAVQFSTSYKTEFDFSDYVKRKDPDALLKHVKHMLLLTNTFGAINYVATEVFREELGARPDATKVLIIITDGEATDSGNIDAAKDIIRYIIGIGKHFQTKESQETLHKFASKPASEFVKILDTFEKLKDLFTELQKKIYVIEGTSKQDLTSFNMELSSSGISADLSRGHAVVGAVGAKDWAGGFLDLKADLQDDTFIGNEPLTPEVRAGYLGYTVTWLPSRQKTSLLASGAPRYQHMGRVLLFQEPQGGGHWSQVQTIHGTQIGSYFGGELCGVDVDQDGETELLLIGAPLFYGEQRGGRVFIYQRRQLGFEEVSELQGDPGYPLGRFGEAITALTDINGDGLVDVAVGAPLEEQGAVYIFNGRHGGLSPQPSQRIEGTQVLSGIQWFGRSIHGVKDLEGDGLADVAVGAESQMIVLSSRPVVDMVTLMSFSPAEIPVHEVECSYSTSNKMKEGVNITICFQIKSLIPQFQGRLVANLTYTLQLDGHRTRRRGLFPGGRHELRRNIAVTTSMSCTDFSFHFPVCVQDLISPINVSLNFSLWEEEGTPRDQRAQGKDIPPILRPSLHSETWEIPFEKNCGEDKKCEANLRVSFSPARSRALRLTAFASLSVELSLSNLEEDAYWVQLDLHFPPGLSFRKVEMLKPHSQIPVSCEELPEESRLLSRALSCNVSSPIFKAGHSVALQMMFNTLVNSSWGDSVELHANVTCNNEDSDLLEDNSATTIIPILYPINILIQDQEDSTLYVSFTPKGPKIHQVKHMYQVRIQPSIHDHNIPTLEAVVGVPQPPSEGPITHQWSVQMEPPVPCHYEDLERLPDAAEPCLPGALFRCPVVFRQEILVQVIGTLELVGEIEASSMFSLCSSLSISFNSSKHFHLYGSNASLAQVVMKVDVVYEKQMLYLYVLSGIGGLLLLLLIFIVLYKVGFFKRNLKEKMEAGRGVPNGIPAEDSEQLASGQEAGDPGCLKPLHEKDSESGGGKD
In short: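 Human peripheral blood leukocytes were stimulated with PMA and preincubated with compound. Adhesion to immobilized recombinant human ICAM-1, a commercial form containing all five extracellular domains, was then quantified. Significance was assessed by ANOVA with Bonferroni post hoc test.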

[6] = target: Integrin alpha-2 (Homo sapiens) (UniProt P17301); test: Binding affinity to integrin alpha2 I-domain (unknown origin)
[7] = Binding affinity to I-domain of human integrin alphaL (amino acid residues 128 to 307) plus initial methionine K287C/K294C mutant expressed in BL21 cells by NMR spectroscopy; type: cell-based
[8] = target: T3, Integrin alpha-L (Homo sapiens, UniProt P20701); test: Binding affinity to I-domain of human integrin alphaL (amino acid residues 128 to 307) plus initial methionine expressed in Escherichia coli by NMR spectroscopy
T3 sequence (P20701 whole entry): T2 sequence (whole entry)

[9] = tested on: B16; test: Inhibition of VEGF production in mouse B16 M cells at 10 ug/ml preincubated for 30 mins prior to H2O2 addition measured after 2 hrs by ELISA; type: functional, cell-based
[10] = tested on: B16; test: Inhibition of VEGF production in mouse B16 M cells at 10 ug/ml preincubated for 30 mins prior to ICAM addition measured after 2 hrs by ELISA; type: functional, cell-based
[11] = tested on: CT26; test: Antimetastatic activity against mouse CT26 cells allografted in BALB/c mouse assessed as decrease in cancer cell volume in liver at 10 ug/ml preincubated for 30 mins prior to inoculation measured on day 14 relative to control; type: functional
In short: (§3)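 Male BALB/c mice, 6–8 weeks old and anesthetized (n = 10 per group; three independent experiments), received an intrasplenic injection of 1.5 × 10⁵ viable CT26-CC cells in 0.1 mL Hank's balanced salt solution. Mice were killed on day 14. Densitometric and stereological image analysis gave metastases per 100 mm³ liver (fifteen sections per liver) and the percentage of liver volume occupied.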

[12] = tested on: CT26; test: Antimetastatic activity against mouse CT26 cells allografted in BALB/c mouse assessed as reduction in metastasis density at 10 ug/ml preincubated for 30 mins prior to inoculation measured on day 14 relative to control; type: functional; in short: as §3
[13] = tested on: B16M; test: Inhibition of VLA-4/VCAM-1 interaction in mouse B16M cells assessed as PMA-induced adhesion to immobilized VCAM-1 at 25 ug/ 5 x 10^5 cells after 30 mins by microplate reader analysis; type: cell-based
[14] = tested on: BL21; test: Inhibition of I-domain of human integrin alphaL (amino acid residues 128 to 307) plus initial methionine K287C/K294C mutant-ICAM1 interaction expressed in BL21 cells after 4 hrs by NMR analysis
[15] = species: Homo sapiens; test: Binding affinity to protein G B1-domain (unknown origin)

Integrin alpha-2 (Homo sapiens), sequence (P17301 whole entry, the tested form may be a part): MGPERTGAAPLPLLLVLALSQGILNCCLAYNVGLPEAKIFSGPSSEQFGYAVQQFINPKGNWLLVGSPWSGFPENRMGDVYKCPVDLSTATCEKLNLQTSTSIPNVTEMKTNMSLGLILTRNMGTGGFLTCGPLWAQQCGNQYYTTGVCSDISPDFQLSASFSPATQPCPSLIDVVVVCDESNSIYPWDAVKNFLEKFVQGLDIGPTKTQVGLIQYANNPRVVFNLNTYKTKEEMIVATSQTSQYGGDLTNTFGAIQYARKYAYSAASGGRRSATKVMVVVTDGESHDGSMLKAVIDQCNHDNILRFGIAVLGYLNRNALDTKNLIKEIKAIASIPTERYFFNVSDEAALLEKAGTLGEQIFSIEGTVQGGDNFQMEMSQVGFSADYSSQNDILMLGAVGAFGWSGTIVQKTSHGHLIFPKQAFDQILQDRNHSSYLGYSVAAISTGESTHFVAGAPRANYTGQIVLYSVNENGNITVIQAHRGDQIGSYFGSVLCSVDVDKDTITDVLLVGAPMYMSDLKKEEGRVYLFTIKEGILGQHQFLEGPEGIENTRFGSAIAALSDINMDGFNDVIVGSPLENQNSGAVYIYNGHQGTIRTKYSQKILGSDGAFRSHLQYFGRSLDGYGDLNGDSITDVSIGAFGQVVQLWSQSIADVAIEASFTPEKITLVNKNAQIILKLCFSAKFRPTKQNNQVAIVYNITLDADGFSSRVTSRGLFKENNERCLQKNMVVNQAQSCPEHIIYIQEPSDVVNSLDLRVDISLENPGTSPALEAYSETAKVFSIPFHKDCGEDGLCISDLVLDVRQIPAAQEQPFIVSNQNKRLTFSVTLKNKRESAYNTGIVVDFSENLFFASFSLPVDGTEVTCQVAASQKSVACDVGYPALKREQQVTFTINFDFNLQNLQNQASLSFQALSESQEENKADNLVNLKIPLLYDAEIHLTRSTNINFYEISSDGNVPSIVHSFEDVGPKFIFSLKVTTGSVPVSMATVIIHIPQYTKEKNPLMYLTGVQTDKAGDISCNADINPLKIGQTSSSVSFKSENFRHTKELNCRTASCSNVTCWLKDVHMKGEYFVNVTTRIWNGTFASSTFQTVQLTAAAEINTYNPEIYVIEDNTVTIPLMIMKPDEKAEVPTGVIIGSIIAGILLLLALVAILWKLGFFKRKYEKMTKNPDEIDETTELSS

inhibition [1]: Active
inhibition [2]: Active
Compound: CC[C@H](C)[C@H](OCc1ccccc1)[C@H]1[C@H]([N+](=O)[O-])[C@H](c2ccccc2)N[C@@H]1C(=O)NCCC(=O)O

inhibition [2]: Active
Compound: CC[C@H](C)[C@H](OCc1ccccc1)[C@H]1[C@H]([N+](=O)[O-])[C@H](c2ccccc2)N[C@@H]1C(=O)NCCCCC(=O)O

inhibition [2]: Active
Compound: CC[C@H](C)[C@H](OCc1ccccc1)[C@H]1[C@H]([N+](=O)[O-])[C@H](c2ccccc2)N(C(=O)CN)[C@]1(C)C(=O)NCCC(=O)O
Activity [3]: 40%
Activity [4]: 77%

inhibition [2]: Active
Compound: CC[C@H](C)[C@H](OCc1ccccc1)[C@H]1[C@H]([N+](=O)[O-])[C@H](c2ccccc2)N[C@]1(C)C(=O)NCCCCC(=O)O

inhibition [5]: Active
inhibition [2]: Active
Compound: CC[C@H](C)[C@H](OCc1ccccc1)[C@H]1[C@H]([N+](=O)[O-])[C@H](c2ccccc2)N[C@@H]1C(=O)NCCCCCC(=O)O
Activity [3]: 40%
Activity [4]: 85%

Activity [6]: inactive
Compound: CC[C@H](C)C(=O)O[C@H]1C[C@@H](C)C=C2C=C[C@H](C)[C@H](CC[C@@H]3C[C@@H](O)CC(=O)O3)[C@H]21

pKd [8]: 5.00
inhibition [5]: Active
inhibition [1]: Active
inhibition [2]: Active
Compound: CC[C@H](C)[C@H](OCc1ccccc1)[C@H]1[C@H]([N+](=O)[O-])[C@H](c2ccccc2)N[C@]1(C)C(=O)NCCC(=O)O
pKd [7]: 4.09
inhibition [9]: Active
inhibition [10]: Active
fold change (FC) [11]: 25
fold change (FC) [12]: 25
inhibition [13]: inactive
inhibition [14]: inactive

inhibition [2]: Active
Compound: CC[C@H](C)[C@H](OCc1ccccc1)[C@H]1[C@H]([N+](=O)[O-])[C@H](c2ccccc2)N[C@@H]1C(=O)NCCCC(=O)O

inhibition [2]: inactive
Compound: CC[C@H](C)[C@H](OCc1ccccc1F)[C@H]1[C@H]([N+](=O)[O-])[C@H](c2ccsc2)N[C@@H]1C(=O)NCCC(=O)O

inhibition [2]: Active
Compound: CC[C@H](C)[C@H](OCc1ccccc1)[C@H]1[C@H]([N+](=O)[O-])[C@H](c2ccccc2)N[C@]1(C)C(=O)NCCCCCC(=O)O

pKd [8]: 5.13
Activity [15]: inactive
Activity [6]: inactive
inhibition [2]: Active
Compound: CC[C@H](C)[C@H](OCc1ccccc1)[C@H]1[C@H]([N+](=O)[O-])[C@H](c2ccccc2)N[C@]1(C)C(=O)NCCCC(=O)O

inhibition [2]: inactive
Compound: CC[C@H](C)[C@H](OCc1ccccc1)[C@H]1[C@H]([N+](=O)[O-])[C@H](c2ccccc2)N[C@@H]1C(=O)NCC(=O)O

Reference: ChEMBL document CHEMBL2311462, “Design, synthesis, and functional evaluation of leukocyte function associated antigen-1 antagonists in early and late stages of cancer development” (J Med Chem, 2013)
